Source: PubChem (several laboratories)
The sample as a whole holds a higher share of hits than the screen did.
T cell HTS = T cell immune modulation candidate; 2C CD8+ T cell-vesicle binding, flow cytometry; stronger effect = lower value; response (vesicle binding), % at 7 µM; 330,000 tested, 0.068% active; AID 2052;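 active = response, share of CD8 T cells binding vesicles, and their 90th percentile fluorescence all below set limits, cut at about 80% in these data, passing the limit was not always enough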;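 note: values below 100% mean blocked vesicle binding to the CD8+ T cells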
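Benchmarks: naked versus QL9-loaded vesicles / Assay system: purified 2C TCR transgenic mouse naive CD8+ T cells / Technique: high-throughput flow cytometry with anti-B7-1 and anti-CD8 staining / Timing: Cell–vesicle co-incubation 1.5 h at 37 °C, staining 20 min on ice / Read-out: percent CD8+ FL2 mean versus row control / Probe or stimulus: QL9-loaded Drosophila micro-vesicles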
ALR inh = human ALR oxidase inhibition via reduced H2O2. 290,000 tested, 3.8% active. P55789. inhibition, % (no concentration beside the values). purified ALR, DTT oxidation, H2O2 HRP-luminol luminescence;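 active = mean replicate inhibition above about 79%, with every replicate also reaching it, limit read from the data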
Target sequence (P55789 whole entry, looked up): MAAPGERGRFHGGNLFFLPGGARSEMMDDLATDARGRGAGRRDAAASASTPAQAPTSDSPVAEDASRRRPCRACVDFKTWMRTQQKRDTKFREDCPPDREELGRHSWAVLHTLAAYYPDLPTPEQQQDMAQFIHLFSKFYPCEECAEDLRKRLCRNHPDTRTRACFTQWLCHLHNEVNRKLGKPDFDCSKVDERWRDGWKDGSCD
N-glyco inh = N-linked glycosylation inhibition. D54 ERlucT glycosylation luciferase reporter, 24 h; percent of 100 nM tunicamycin response. reporter increase, % at 12.5 µM. 360,000 tested, 0.23% active;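 active = mean luciferase reporter signal, scaled so untreated is 0 and the glycosylation-blocking control 100, at or above a set limit in every replicate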;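 note: luciferase carries N-glycosylation sites so blocking glycosylation raises the light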
Each line names hits and unclear results; the compound was inactive in the other large screens.

O=C(N/N=C/c1ccc(F)c(F)c1)c1cccc(S(=O)(=O)N2CCCCC2)c1	none (no result: ALR inh)
O=C(O)CCc1ccc(-c2ccc(Cl)cc2)o1	ALR inh 97
CCCCOC(=O)Sc1nc2ccccc2o1	ALR inh 93
CC(C)(C)C(=O)N1CCC2CC1c1cc(Cl)ccc12 (stereo not given)	none (no result: T cell HTS, ALR inh)
Cc1csc(NC(=O)CSc2ccc3nnc(CCNS(=O)(=O)c4ccccc4)n3n2)n1	none
NS(=O)(=O)c1ccc(N2CCN(C(=O)c3ccco3)CC2)nc1	none
N#CCc1ccc(NC(=O)c2ccc(S(=O)(=O)N3CCCC3)cc2)cc1	none (no result: ALR inh)
COc1ccc(OC)c(NC(=O)CSc2ccc3nnc(-c4ccccn4)n3n2)c1	none
c1ccc(-c2nnc(CN3CCN(c4ccccc4)CC3)o2)cc1	ALR inh 97.5
Cc1ccc(CSCC(=O)Nc2c(C)n(C)n(-c3ccccc3)c2=O)cc1	none
COc1cccc(CC(=O)Nc2ccccc2N2CCCC2)c1	ALR inh 98
O=C1OC(c2ccccc2)(c2ccc3cc(O)ccc3c2)c2ccccc21 (stereo not given)	none (no result: T cell HTS, ALR inh)
C(=C\c1ccco1)/c1nc2ccccc2[nH]1	ALR inh 98
C/C(=N\Nc1ccccc1)c1c(O)cc(C)oc1=O	ALR inh 99
Cc1ccc(NC(=O)COC(=O)C2CCN(c3ccc(C(F)(F)F)cn3)CC2)cc1	none
COc1ccc(NC(=O)CN(C)C(=O)CSc2nc3ccccc3s2)cc1	ALR inh 98
O=C(Nc1ccccc1C(=O)NC1CC1)c1ccccc1	none
COc1cccc(C2C3=C(Nc4[nH]n(-c5ccccc5)c(=O)c42)c2ccccc2C3=O)c1 (stereo not given)	ALR inh inconclusive (no result: N-glyco inh)
Cc1cc(NC(=O)c2ccccc2O)nc(C)n1	none
CN(C)/N=C/c1ccc(Sc2ccccc2[N+](=O)[O-])o1	ALR inh 92.0
O=S(=O)(c1ccccc1)N1N=C(c2ccc(O)cc2)CC1c1ccco1 (stereo not given)	ALR inh 100
Cn1c(-c2cccc([N+](=O)[O-])c2)cnc1NCc1cccc(F)c1	ALR inh 98.6
CCOC(=O)/C(C#N)=C/c1ccc(OC)c(OC)c1	none
CCOC(=O)C1CCN(C(=O)Cc2c(F)cccc2Cl)CC1	none
C[n+]1c2n(c3ccccc31)N=C(c1ccc(-c3ccccc3)cc1)CS2	ALR inh 99.0
CCCCC(c1nc2ccccc2[nH]1)N(C(=O)c1ccccc1)c1ccccc1[N+](=O)[O-] (stereo not given)	none (no result: T cell HTS, ALR inh)
CCOc1ccc(/C=N/NC(=O)c2cc3c(OC)cccc3[nH]2)cc1	N-glyco inh 50.3
CCc1c(O)nc(SCC(=O)Nc2nc3ccccc3s2)n(-c2ccc(C)cc2)c1=O	ALR inh 98
COc1ccc2[nH]cc(CCNS(=O)(=O)c3ccc(F)cc3)c2c1	none
CS(=O)(=O)N1CCN(c2ccc(NC(=O)C(c3ccccc3)c3ccccc3)cc2)CC1	none
Cc1ccc(NC(=S)NNC(=O)c2c([N+](=O)[O-])c(C)nn2C)cc1	none
CCCC(=O)Nc1ccc(C(=O)NCc2ccccn2)cc1	none
Cc1cc(NC(=O)CSc2ccc3ccccc3c2)no1	ALR inh 99
O=[N+]([O-])c1cccc(CN2C[C@@]34C=C[C@@H](C[C@@H]3S2(=O)=O)O4)c1	ALR inh 96
Cc1ccc(-c2ccc(/C=C(\C#N)C(=O)Nc3cc(C)nn3-c3ccccc3)o2)cc1	none (no result: N-glyco inh)
COc1cccc(/C=N/NC(=O)c2cc(-c3cccn3C)n[nH]2)c1	none
O=C(Nc1nnc(C2CC2)s1)c1n[nH]c(=O)c2ccccc12	none (no result: ALR inh)
CN1CCc2c(sc3c2C(=O)NC(c2ccco2)N3)C1 (stereo not given)	none
Fc1cnc(N2CCN(c3ccccc3)CC2)nc1N1CCN(c2ccccc2)CC1	none
CCNC(=O)C1CCCc2c1[nH]c1ccc(Cl)cc21 (stereo not given)	none
CNC(=O)OCc1nc(SC2CCCCO2)n(C)c1COC(=O)NC (stereo not given)	none (no result: T cell HTS, ALR inh)
COC(=O)c1ccc(NC(=O)COc2ccc(N(C)S(=O)(=O)c3ccc(C)cc3)cc2)cc1	none
COC(=O)N/N=C/c1cccs1	none
Cn1cccc1C(=O)Nc1ccc(N2CCOCC2)cc1	ALR inh 97
CC(C)CN(C(=O)c1cccc(Cl)c1)c1c(N)n(Cc2ccccc2)c(=O)[nH]c1=O	none
Cc1cc(Br)ccc1NCc1ccccn1	ALR inh 98
C/C(=N\NC(=O)c1ccc(NS(=O)(=O)c2cccs2)cc1)c1ccccc1	none
COc1ccc(/C=N/NC(=O)c2cccc(Br)c2)cc1CSc1ccccn1	none
c1ccc2c(c1)CCN(c1ncnc3c1[nH]c1ccccc13)C2	none
Cc1cccc2c(N)c3c(nc12)N(C)CC3	N-glyco inh 30
CC(NS(=O)(=O)c1ccc(Br)cc1)C(=O)NCCc1ccccc1 (stereo not given)	none
COc1ccc(NC(=O)CSCC(=O)N2CCN(C(=O)c3ccco3)CC2)cc1	none
COc1cccc(-n2c(SCC(=O)Nc3nc4ccccc4s3)nc3ccccc3c2=O)c1	none (no result: ALR inh, N-glyco inh)
COc1ccc(N2CCN(C(=O)/C=C/[C@H]3O[C@@H](n4ccc(=O)[nH]c4=O)[C@H](O)[C@@H]3O)CC2)cc1	none (no result: T cell HTS, ALR inh)
COc1ccc(Cn2c(O)c(/C=N/NC(=O)c3cccnc3)c3ccccc3c2=O)cc1	none (no result: T cell HTS, ALR inh)
O=C(c1ccc(COCC(F)(F)F)cc1)N1CCN(c2ccccn2)CC1	none
O=C(CN1CCOc2ccccc21)NCc1ccc(Cl)cc1	ALR inh 99.0 (no result: T cell HTS)
COc1ccc(N)cc1C#N	none
COc1ccc(C(=O)NC(=S)N2CCN(c3ccccc3O)CC2)cc1	ALR inh 99
OC1c2cc(Cl)cc(Cl)c2N=C2CCCN21 (stereo not given)	none (no result: T cell HTS, ALR inh)
COc1ccc(Cc2c3cc(OC)c(OC)cc3cc[n+]2C)cc1OC	none
Cc1cc(Sc2nnc(/N=C/N(C)C)s2)c2ccccc2n1	ALR inh 98
O=C(Nc1ccc2c(c1)C(=O)c1ccccc1-2)c1ccccc1	none (no result: T cell HTS, ALR inh)
Cc1nc(C(=O)O)nn1-c1cc(Cl)ccc1Cl	none
CCCc1cc(=O)[nH]c(SCC(=O)N2CCCCCC2)n1	none (no result: ALR inh)
Cc1ccc2nc(/C(C#N)=C/c3cn[nH]c3-c3ccc(F)cc3)[nH]c2c1	N-glyco inh 31.5
O=C(NC1CCCC1)C1CCCN1S(=O)(=O)c1cccc2cccnc12 (stereo not given)	ALR inh 89
Cc1noc(C)c1NC(=O)Nc1ccc2c(c1)C(=O)N([C@@H](C)CO)C[C@@H](C)[C@@H](CN(C)Cc1ccc3c(c1)OCO3)O2	none
CCN(C(=O)CSc1nnc(-c2ccc(OC)cc2)n1C(C)C)C1CCS(=O)(=O)C1 (stereo not given)	none
COc1ccc(O)c(-c2cc(-c3ccccc3[N+](=O)[O-])[nH]n2)c1	ALR inh 99
CCN(CC)CCn1c(=S)[nH]c2ccc(Br)cc2c1=O	ALR inh 97
Cc1ccc2nc(C)cc(N/N=C/c3cccnc3)c2c1	ALR inh 99
O=S1(=O)CC2N=C(N(Cc3ccc(F)cc3Cl)c3ccccc3F)SC2C1 (stereo not given)	ALR inh 98
Nc1cc(=O)nc(SCC(=O)Nc2ccccc2)n1-c1ccccc1	none
CCCc1nc(SCC(=O)NCC2CCCO2)c2c(=O)n(C)c(=O)n(C)c2n1 (stereo not given)	none
